Sampled rows, rich in hits. Any-hit rate of the full collection: about 3.3%.
mABHD4 FP: inhibits mouse alpha/beta hydrolase domain 4. 370,000 compounds, 0.54% hits. AID 720543. inhibition, % at 8.92 µM. purified mABHD4, FP-Rh probe fluorescence polarization;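 active = inhibition exceeding the mean over every tested compound plus 3 SD, cut at about 30% in these data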
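system = mouse ABHD4 enzyme, wild type | medium = HEPES pH 7.0, NaCl, Pluronic buffer | also added = FP-Rh probe | incubation = Enzyme–compound pre-incubation 45 min, then probe 60 min, both 25 °C | technique = fluorescence polarization, excitation 525 nm, emission 598 nm, BODIPY TMR filters | controls = S159A mutant high control, sample median low control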
HTRA1 inhibitor: inhibitors of human serine peptidase HTRA1; Q92743; recombinant HTRA1, FP-rhodamine activity-based probe, fluorescence polarization; inhibition, % at 5.96 µM; 340,000 compounds, 0.5% hits; in the data active = inhibition above about 36%
rCAG binder: molecules binding r(CAG) RNA repeats | r(CAG) RNA repeat, TO-PRO-1 dye displacement fluorescence | inhibition, % at 3 µM | 370,000 compounds, 1.3% hits;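 active = inhibition above the plate cutoff, the mean of all test compounds on that plate plus 3 SD, cut at about 35% in these data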;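 note: higher means more dye released from RNA so lower well fluorescence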
PRMT1 inh: blocks human protein arginine methyltransferase 1; 370,000 compounds, 1.3% hits; recombinant PRMT1, activity-based probe fluorescence polarization; Q99873; inhibition, % at 2.79 µM; AID 652257;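 active = inhibition above about 21% made by adding two undisclosed values, limit read from the data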
SIAE primary: blocks human sialic acid acetylesterase | inhibition, % at 9.66 µM | 370,000 compounds, 0.69% hits | AID 1053197 | SIAE FP-Rh probe binding, fluorescence polarization | Q9HAT2;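 active = inhibition above a cutoff: mean of compounds within the control limits plus 3 SD of those, cut at about 17% in these data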
Target sequence (Q9HAT2 whole entry, looked up): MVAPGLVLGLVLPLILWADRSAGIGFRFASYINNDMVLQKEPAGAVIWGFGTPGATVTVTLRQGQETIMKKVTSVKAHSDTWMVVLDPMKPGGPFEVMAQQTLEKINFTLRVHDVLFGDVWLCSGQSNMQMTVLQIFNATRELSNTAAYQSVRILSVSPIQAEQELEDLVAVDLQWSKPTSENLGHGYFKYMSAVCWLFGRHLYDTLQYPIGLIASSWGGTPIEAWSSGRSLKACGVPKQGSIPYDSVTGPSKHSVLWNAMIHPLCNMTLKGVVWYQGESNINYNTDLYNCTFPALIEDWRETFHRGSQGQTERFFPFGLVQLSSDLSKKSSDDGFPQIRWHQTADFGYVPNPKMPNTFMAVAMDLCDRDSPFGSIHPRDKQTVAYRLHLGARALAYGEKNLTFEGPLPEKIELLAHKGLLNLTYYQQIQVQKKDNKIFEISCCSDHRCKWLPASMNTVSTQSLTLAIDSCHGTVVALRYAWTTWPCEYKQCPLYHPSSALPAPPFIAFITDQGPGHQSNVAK
PRMT1 confirm: PRMT1 (human) inhibition, FP confirmation | 3,300 compounds, 42% hits | AID 687036 | inhibition, % at 2.79 µM | recombinant His-PRMT1, activity-based probe fluorescence polarization | shares compounds with PRMT1 inh;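 active = mean inhibition across replicates above the hit cutoff derived for the earlier primary screen, cut at about 22% in these data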
Numbers stand for hits; n = inactive; x = no result shown; ! = a repeat was not active.

SMILES	mABHD4 FP	HTRA1 inhibitor	rCAG binder	PRMT1 inh	SIAE primary	PRMT1 confirm
COc1ccc(S(=O)(=O)N2CCCCC2)cc1NS(=O)(=O)c1ccccc1F	n	n	n	n	n	x
O=C(O)c1cocc1C(=O)O	n	n	n	n	n	x
Cc1ccc2nc(N(CCCN(C)C)C(=O)c3ccc4ncsc4c3)sc2c1	n	n	n	28.2	n	n
COC(=O)C[C@H]1CC[C@@H](NC(=O)Nc2cccc(OC)c2)[C@@H](CO)O1	n	x	n	n	n	x
Cc1ccc(CNC(=O)C2CCN(S(=O)(=O)c3cccs3)CC2)cc1	n	n	n	n	n	x
CCOC1=C2CN(S(=O)(=O)c3ccc(C)cc3)C(c3cccc(Cl)c3)CC2N(S(=O)(=O)c2ccc(Cl)cc2)C(c2ccccc2)C1 (stereo not drawn)	n	x	n	n	n	x
Cc1ccccc1C(=O)NNc1ccc(-c2csnn2)cc1	n	n	n	26.6	n	n
CCCOc1ccc(-c2c(=O)n(O)c3ccccc3[n+]2[O-])cc1	n	n	n	32.1	n	n
Fc1ccc(CSc2ccc(-c3ccco3)nn2)cc1	n	n	n	54	n	n
CCOC(=O)CNC(=O)Cn1cnc2c(cnn2-c2ccc(C)cc2)c1=O	n	n	n	76	n	n
COc1cc(NC(=O)CCCn2c(=O)oc3ccccc32)cc(OC)c1	n	n	n	n	n	x
CCNc1nc(NCC)n2c(SCC(=O)Nc3ccc(Br)cc3F)nnc2n1	n	n	n	37.4	n	n
O=C(COC(=O)c1ccc2ncsc2c1)Nc1cccc(Cl)c1	n	n	n	33	n	n
O=C(Nc1ccc(Cl)c(Cl)c1)Nc1nc(-c2ccccc2)cs1	n	n	n	n	n	x
O=C(CC1Sc2ncnn2C1=O)Nc1ccc(Br)cc1 (stereo not drawn)	n	n	n	52.6	n	53.5
Clc1cccc(C2Nc3cccc4cccc(c34)N2)c1	n	n	n	n	n	x
COc1ccc(CCN(Cc2cccs2)S(=O)(=O)c2ccc(C)s2)cc1OC	n	x	n	n	n	x
CCN(CC)S(=O)(=O)c1cc(NC(=O)CNc2cccc(S(=O)(=O)N3CCOCC3)c2)ccc1C	n	n	n	n	n	x
CC(=O)Nc1ccc(S(=O)(=O)Nc2nc3ccccc3nc2N2CCCCCC2)cc1	n	n	n	n	n	x
Cc1nc(C)c(-c2csc(Nc3ccc(S(N)(=O)=O)cc3)n2)s1	n	n	n	n	n	x
O=C1CC(N2CCC(O)(c3ccc(Br)cc3)CC2)C(=O)N1c1ccc(Cl)cc1 (stereo not drawn)	n	n	n	33	n	n
Cc1c(CC(=O)O)c(=O)oc2c(C)c(OCc3ccc(F)cc3F)ccc12	n	n	n	n	n	x
CN(CCc1ccccn1)C(=O)[C@@H](Cc1ccccc1)NC(=O)[C@H]1O[C@@H](n2ccc(=O)[nH]c2=O)[C@H](O)[C@@H]1O	n	x	n	n	n	x
CC(=O)Nc1ccc(SCC(=O)Nc2ccc(Cl)cn2)cc1	n	n	n	28.5	n	37.1
CC(/C=C/c1ccc(C)o1)=C\C(=O)O	n	n	n	29.7	n	n
SMILES	mABHD4 FP	HTRA1 inhibitor	rCAG binder	PRMT1 inh	SIAE primary	PRMT1 confirm
O=C(O)/C=C/C(=O)Nc1ccccc1-c1ccccc1	n	n	n	29.7	n	n
NC(=O)[C@@H]1CCCN1C(=O)[C@H](CCc1ccccc1)NC(=O)[C@H]1O[C@@H](n2cnc3c(N)ncnc32)[C@H](O)[C@@H]1O	n	x	n	n	n	x
Cn1cccc1C=NNC(=O)c1cc(-c2ccc(Cl)cc2)n[nH]1	n	x	n	25	n	n
O=C(O)Cc1c[nH]c2ccc(O)cc12	n	n	n	27	n	n
Cc1cc(/C=C(\C#N)c2nc3ccccc3[nH]2)c(C)n1C	n	n	n	28.1	n	n
CC(=O)Nc1ccc(S(=O)(=O)NCCSCc2ccco2)cc1	n	n	n	28	n	61
Clc1ccc([C@H]2OC[C@@]3(CNCc4ccccn4)CS[C@H](c4ccc(Cl)cc4)N23)cc1	n	x	n	n	n	x
Cc1noc(NS(=O)(=O)c2ccc(NC(=O)CS(=O)(=O)c3ccccc3)cc2)c1C	n	n	n	n	n	x
Cc1cccc(CCNC(=O)Cn2ncc3c2-c2cc(C)ccc2OC3)c1	n	x	n	n	n	x
CCN(C(=O)CN1CCN(c2ccc(O)cc2)CC1)c1c(N)n(Cc2ccccc2)c(=O)[nH]c1=O	n	n	n	27.5	n	n
N#Cc1c(-c2ccco2)c2c([nH]c1=S)CCCC2	n	n	n	59.2	n	24.8
O=C(CSc1c2c(nc3cc(Cl)ccc13)CCCC2)NCCN1CCOCC1	n	n	n	n	n	x
COc1cc(NC(=S)Nc2ccccn2)c(OC)cc1Cl	n	n	n	n	n	x
CN1CCN(C(=S)c2ccc(Br)cc2)CC1	n	n	n	41	n	44
COc1cccc(CNc2ccc(S(N)(=O)=O)cc2)c1OC	n	n	n	n	n	x
CSc1ccccc1NC(=O)CN(C)Cc1c(O)ccc2ccccc12	n	n	n	39	n	30
Oc1c(C=Nc2ccc(Cl)cn2)sc2ccccc12	n	n	n	41	n	n
O=C(CSc1nnc(COc2ccccc2)n1Cc1ccco1)NCc1ccco1	n	n	n	28.9	n	n
Cc1cccc(C(=O)Nc2nc3ncccn3c2-c2ccc(C(F)(F)F)cc2)c1	n	x	n	n	n	x
O=[N+]([O-])c1ccc(Nc2ccccc2)c2nonc12	n	n	n	n	n	x
O=C(C1CCN(C2CC(=O)N(c3cccc(Cl)c3)C2=O)CC1)N1CCCC1 (stereo not drawn)	n	n	n	30	n	n
CCCCn1c(N)c(N(Cc2ccccc2OC)C(=O)C(C)Oc2cccc(Cl)c2)c(=O)[nH]c1=O (stereo not drawn)	n	n	n	n	n	x
CCOc1ccc(C(=O)CC(Sc2ccc(C)cc2)C(=O)O)cc1 (stereo not drawn)	n	n	n	28.8	n	54.0
Nc1[nH]c(C(=O)c2ccccc2)c(-c2ccccc2Cl)c1C(=O)NCCc1c[nH]c2ccccc12	n	x	n	n	n	x
COc1ccc(CCNC(=O)c2ccc(-c3ccc([N+](=O)[O-])cc3Cl)o2)cc1	n	n	n	28.4	n	n
SMILES	mABHD4 FP	HTRA1 inhibitor	rCAG binder	PRMT1 inh	SIAE primary	PRMT1 confirm
O=C(NN1C(=O)C2C3C=CC(O3)C2C1=O)c1cccc(Br)c1 (stereo not drawn)	n	n	n	40	n	n
COc1cc(-c2coc3c(C(=O)NCc4ccccc4)cccc23)ccc1O	n	x	n	n	n	x
C[C@H]1[C@H](NC(=O)c2ccc(C(F)(F)F)cc2)CC[C@@]23CCCN2C(=O)CCC[C@@H]13	n	x	x	53.5	n	n
COc1ccc2c(c1)S/C(=C\C(=O)c1ccncc1)N2C	n	n	n	45	n	n
CSc1ccccc1NC(=O)CN(C)Cc1ccc(Br)cc1	n	n	n	n	n	x
COc1ccc(N2C(=O)CC(N3CCC(O)(c4ccc(Br)cc4)CC3)C2=O)cc1 (stereo not drawn)	n	n	n	50	n	n
Cc1cc(=O)oc2cc(OCC(=O)OCC(=O)NCCc3ccccc3)ccc12	n	n	n	27.1!	n	n
Cc1ccc(/C=C/C(=O)Nc2cccc3cccnc23)o1	n	n	n	59	n	23

Screening results (PubChem BioAssay)
